Experimental data taken from ChEMBL document CHEMBL4304792, “Cinnamonitrile Adjuvants Restore Susceptibility to β-Lactams against Methicillin-Resistant Staphylococcus aureus” (ACS Med Chem Lett, 2019).
pIC50: −log10 of the molar value. In brackets after ≈: the same amount, converted by molar mass. Activity calls are given as the source filed them. No cut-off for these calls is given here.

Tests used:
Staphylococcus aureus [1] = assay: Antibacterial activity against Staphylococcus aureus USA200-NRS383 measured after 16 to 20 hrs in presence of 2% NaCl by microdilution broth method; type: functional
Staphylococcus aureus [2] = assay: Antibacterial activity against Staphylococcus aureus NRS119 measured after 16 to 20 hrs in presence of 2% NaCl by microdilution broth method; type: functional
Staphylococcus aureus [3] = assay: Potentiation of oxacillin induced antibacterial activity against Staphylococcus aureus USA100-NRS382 assessed as oxacillin MIC at 16 uM measured after 16 to 20 hrs in presence of 2% NaCl by microdilution broth method (reference value: 64 mg/L); type: functional
Staphylococcus aureus [4] = assay: Potentiation of oxacillin induced antibacterial activity against Staphylococcus aureus USA200-NRS383 assessed as oxacillin MIC at 16 uM measured after 16 to 20 hrs in presence of 2% NaCl by microdilution broth method (reference value: 128 mg/L); type: functional
HeLa = assay: Cytotoxicity against human HeLa cells by XTT assay; type: cell-based
Method in brief: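 HeLa human cervical cancer cells were exposed to the compounds. Viability was read by XTT colorimetric assay, and IC50 was reported in μM and mg·L–1.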

Staphylococcus aureus [5] = assay: Antibacterial activity against Staphylococcus aureus NRS384 measured after 16 to 20 hrs in presence of 2% NaCl by microdilution broth method; type: functional
Staphylococcus aureus [6] = assay: Potentiation of oxacillin induced antibacterial activity against Staphylococcus aureus USA200-NRS383 assessed as oxacillin MIC at 8 uM measured after 16 to 20 hrs in presence of 2% NaCl by microdilution broth method (reference value: 128 mg/L); type: functional
Staphylococcus aureus [7] = assay: Antibacterial activity against Staphylococcus aureus Mu50 NRS1 measured after 16 to 20 hrs in presence of 2% NaCl by microdilution broth method; type: functional
Staphylococcus aureus [8] = assay: Potentiation of oxacillin induced antibacterial activity against Staphylococcus aureus MW2 NRS123 assessed as oxacillin MIC at 8 uM measured after 16 to 20 hrs in presence of 2% NaCl by microdilution broth method (reference value: 16 mg/L); type: functional
Staphylococcus aureus [9] = assay: Antibacterial activity against Staphylococcus aureus MW2 NRS123 measured after 16 to 20 hrs in presence of 2% NaCl by microdilution broth method; type: functional
Staphylococcus aureus [10] = assay: Potentiation of oxacillin induced antibacterial activity against Staphylococcus aureus Mu50 NRS1 assessed as oxacillin MIC at 16 uM measured after 16 to 20 hrs in presence of 2% NaCl by microdilution broth method (reference value: 256 mg/L); type: functional
Staphylococcus aureus [11] = assay: Potentiation of oxacillin induced antibacterial activity against Staphylococcus aureus USA100-NRS382 assessed as oxacillin MIC at 8 uM measured after 16 to 20 hrs in presence of 2% NaCl by microdilution broth method (reference value: 64 mg/L); type: functional
Staphylococcus aureus [12] = assay: Potentiation of oxacillin induced antibacterial activity against Staphylococcus aureus NRS119 assessed as oxacillin MIC at 20 uM measured after 16 to 20 hrs in presence of 2% NaCl by microdilution broth method (reference value: 256 mg/L); type: functional
Staphylococcus aureus [13] = assay: Potentiation of oxacillin induced antibacterial activity against Staphylococcus aureus NRS384 assessed as oxacillin MIC at 20 uM measured after 16 to 20 hrs in presence of 2% NaCl by microdilution broth method (reference value: 32 mg/L); type: functional
Staphylococcus aureus [14] = assay: Potentiation of oxacillin induced antibacterial activity against Staphylococcus aureus NRS119 assessed as oxacillin MIC at 16 uM measured after 16 to 20 hrs in presence of 2% NaCl by microdilution broth method (reference value: 256 mg/L); type: functional
Staphylococcus aureus [15] = assay: Antibacterial activity against Staphylococcus aureus NRS70 measured after 16 to 20 hrs in absence of 2% NaCl by microdilution broth method
Staphylococcus aureus [16] = assay: Antibacterial activity against Staphylococcus aureus USA100-NRS382 measured after 16 to 20 hrs in presence of 2% NaCl by microdilution broth method; type: functional
Staphylococcus aureus [17] = assay: Potentiation of oxacillin induced antibacterial activity against Staphylococcus aureus MW2 NRS123 assessed as oxacillin MIC at 20 uM measured after 16 to 20 hrs in presence of 2% NaCl by microdilution broth method (reference value: 16 mg/L); type: functional
Staphylococcus aureus [18] = assay: Potentiation of oxacillin induced antibacterial activity against methicillin susceptible Staphylococcus aureus NRS77 assessed as reduction in oxacillin MIC at 20 uM measured after 16 to 20 hrs in presence of 2% NaCl by microdilution broth method; type: functional
Method in brief: (§1)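 Oxacillin MIC was measured against methicillin-susceptible strains with the adjuvant fixed at 20 μM. Potentiation was expressed as fold reduction of the oxacillin MIC relative to oxacillin alone.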

Staphylococcus aureus [19] = assay: Potentiation of oxacillin induced antibacterial activity against Staphylococcus aureus USA200-NRS383 assessed as oxacillin MIC at 20 uM measured after 16 to 20 hrs in presence of 2% NaCl by microdilution broth method (reference value: 128 mg/L); type: functional
Staphylococcus aureus [20] = assay: Potentiation of oxacillin induced antibacterial activity against Staphylococcus aureus MRSA252 assessed as oxacillin MIC at 8 uM measured after 16 to 20 hrs in presence of 2% NaCl by microdilution broth method (reference value: 256 mg/L); type: functional
Staphylococcus aureus [21] = assay: Potentiation of oxacillin induced antibacterial activity against Staphylococcus aureus NRS70 assessed as oxacillin MIC at 16 uM measured after 16 to 20 hrs in presence of 2% NaCl by microdilution broth method (reference value: 64 mg/L); type: functional
Staphylococcus aureus [22] = assay: Potentiation of oxacillin induced antibacterial activity against Staphylococcus aureus Mu50 NRS1 assessed as oxacillin MIC at 8 uM measured after 16 to 20 hrs in presence of 2% NaCl by microdilution broth method (reference value: 256 mg/L); type: functional
Staphylococcus aureus [23] = assay: Potentiation of oxacillin induced antibacterial activity against Staphylococcus aureus USA100-NRS382 assessed as oxacillin MIC at 20 uM measured after 16 to 20 hrs in presence of 2% NaCl by microdilution broth method (reference value: 64 mg/L); type: functional
Staphylococcus aureus [24] = assay: Antibacterial activity against Staphylococcus aureus MRSA252 measured after 16 to 20 hrs in presence of 2% NaCl by microdilution broth method; type: functional
Staphylococcus aureus [25] = assay: Potentiation of oxacillin induced antibacterial activity against Staphylococcus aureus NRS384 assessed as oxacillin MIC at 8 uM measured after 16 to 20 hrs in presence of 2% NaCl by microdilution broth method (reference value: 32 mg/L); type: functional
Staphylococcus aureus [26] = assay: Potentiation of oxacillin induced antibacterial activity against Staphylococcus aureus MRSA252 assessed as oxacillin MIC at 16 uM measured after 16 to 20 hrs in presence of 2% NaCl by microdilution broth method (reference value: 256 mg/L); type: functional
Staphylococcus aureus [27] = assay: Potentiation of oxacillin induced antibacterial activity against Staphylococcus aureus MW2 NRS123 assessed as oxacillin MIC at 16 uM measured after 16 to 20 hrs in presence of 2% NaCl by microdilution broth method (reference value: 16 mg/L); type: functional
Staphylococcus aureus [28] = assay: Potentiation of oxacillin induced antibacterial activity against methicillin susceptible Staphylococcus aureus NRS72 assessed as reduction in oxacillin MIC at 20 uM measured after 16 to 20 hrs in presence of 2% NaCl by microdilution broth method; type: functional; method in brief: as §1

SMILES	MIC (Staphylococcus aureus [1])	MIC (Staphylococcus aureus [2])	MIC (Staphylococcus aureus [3])	pIC50 (HeLa)	MIC (Staphylococcus aureus [5])	MIC (Staphylococcus aureus [6])	MIC (Staphylococcus aureus [7])	MIC (Staphylococcus aureus [8])	MIC (Staphylococcus aureus [9])	MIC (Staphylococcus aureus [10])	MIC (Staphylococcus aureus [11])	MIC (Staphylococcus aureus [12])	MIC (Staphylococcus aureus [13])	MIC (Staphylococcus aureus [14])	MIC (Staphylococcus aureus [15])	MIC (Staphylococcus aureus [16])	MIC (Staphylococcus aureus [17])	fold change (FC) (Staphylococcus aureus [18])	MIC (Staphylococcus aureus [20])	MIC (Staphylococcus aureus [21])	further results
N#C/C(=C\c1cc(Cc2ccc(Cl)c(Cl)c2)ccc1F)S(=O)(=O)c1ccccn1	16 µg/mL	16 µg/mL	0.25 µg/mL	4.06	16 µg/mL	≥ 128 µg/mL	16 µg/mL	0.5 µg/mL	16 µg/mL	0.03 µg/mL	0.5 µg/mL	0.12 µg/mL	0.06 µg/mL	0.5 µg/mL	16 µg/mL (≈ 35.8 µM)	16 µg/mL	0.25 µg/mL	2 - 10	256 µg/mL	0.03 µg/mL	MIC (Staphylococcus aureus [4]): ≥ 128 µg/mL; MIC (Staphylococcus aureus [19]): ≥ 128 µg/mL; MIC (Staphylococcus aureus [22]): 128 µg/mL; MIC (Staphylococcus aureus [23]): 0.12 µg/mL; MIC (Staphylococcus aureus [24]): 16 µg/mL; MIC (Staphylococcus aureus [25]): 0.5 µg/mL; MIC (Staphylococcus aureus [26]): 128 µg/mL; MIC (Staphylococcus aureus [27]): 0.12 µg/mL; fold change (FC) (Staphylococcus aureus [28]): 2 - 10
CS(=O)(=O)/C(C#N)=C/c1cc(Cc2ccc(Cl)c(Cl)c2)ccc1OC(F)(F)F	32 µg/mL	8 µg/mL	0.06 µg/mL	4.14	16 µg/mL	≥ 128 µg/mL	32 µg/mL	0.5 µg/mL	≥ 64 µg/mL	0.12 µg/mL	0.5 µg/mL	Active	≤ 0.03 µg/mL	0.03 µg/mL	8 µg/mL (≈ 17.8 µM)	≥ 64 µg/mL	≤ 0.03 µg/mL	2 - 10	2 µg/mL	≤ 0.03 µg/mL	MIC (Staphylococcus aureus [22]): 8 µg/mL; MIC (Staphylococcus aureus [23]): ≤ 0.03 µg/mL; MIC (Staphylococcus aureus [24]): 8 µg/mL; MIC (Staphylococcus aureus [25]): 0.25 µg/mL; MIC (Staphylococcus aureus [26]): ≤ 0.03 µg/mL; MIC (Staphylococcus aureus [27]): 0.12 µg/mL; fold change (FC) (Staphylococcus aureus [28]): 2 - 10
CS(=O)(=O)/C(C#N)=C/c1c(F)ccc(Cc2ccc(Cl)c(Cl)c2)c1F	16 µg/mL	16 µg/mL	1 µg/mL	4.04	16 µg/mL	≥ 128 µg/mL	16 µg/mL	≥ 16 µg/mL	16 µg/mL	4 µg/mL	1 µg/mL	Active	≤ 0.03 µg/mL	1 µg/mL	8 µg/mL (≈ 19.9 µM)	16 µg/mL	≤ 0.03 µg/mL	2 - 10	256 µg/mL	0.5 µg/mL	MIC (Staphylococcus aureus [4]): ≥ 128 µg/mL; MIC (Staphylococcus aureus [19]): ≥ 128 µg/mL; MIC (Staphylococcus aureus [22]): 16 µg/mL; MIC (Staphylococcus aureus [23]): ≤ 0.03 µg/mL; MIC (Staphylococcus aureus [24]): 16 µg/mL; MIC (Staphylococcus aureus [25]): 32 µg/mL; MIC (Staphylococcus aureus [26]): 256 µg/mL; MIC (Staphylococcus aureus [27]): 0.5 µg/mL; fold change (FC) (Staphylococcus aureus [28]): 2 - 10
